JMJD2C inh: inhibitors of human GASC-1 (JMJD2C) demethylase; 330,000 compounds, 0.069% hits; Q9H3R0; GST-JMJD2C(1-420) H3K9me3 demethylation, DELFIA europium; inhibition, % at 2.35 µM;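 active = more than half of a compound's replicate wells show inhibition beyond 50%, single wells judged on their own value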;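 also: signal counts dimethyl H3K9 product captured on neutravidin plate; 0% = median of DMSO wells and 100% = 0.3 times that DMSO median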
proCasp3 act: activates human procaspase-3; recombinant procaspase-3 D3A, Ac-DEVD-pNA absorbance 405 nm; 330,000 compounds, 0.11% hits; P42574; activation, % at 8.5 µM;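 active = activation above the mean of all tested compounds plus 3 SD, cut at about 21% in these data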;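 also: 0% = DMSO alone and 100% = DMSO wells spiked with extra 5 µM PC-3 D3A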
Target sequence (P42574 whole entry D9A/D28A/D175A): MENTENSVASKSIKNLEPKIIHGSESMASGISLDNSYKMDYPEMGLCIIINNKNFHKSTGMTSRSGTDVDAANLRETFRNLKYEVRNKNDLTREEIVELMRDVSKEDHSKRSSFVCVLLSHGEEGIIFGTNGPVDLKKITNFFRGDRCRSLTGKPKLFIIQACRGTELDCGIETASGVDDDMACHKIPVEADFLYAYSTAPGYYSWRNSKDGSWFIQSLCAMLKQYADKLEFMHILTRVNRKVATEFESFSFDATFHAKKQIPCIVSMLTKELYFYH
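Assay system – Procaspase-3 D3A mutant, all three cleavage aspartates alanine · Controls – DMSO-only low control, 5 µM PC-3 D3A high control · Schedule – 1 h compound preincubation, 2 h substrate hydrolysis at 25 °C · Signal – 405 nm absorbance of p-nitroaniline, reads at 0 and 120 min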
VLA-4 inh: inhibition in a human VLA-4 binding assay | P13612 | VLA-4 expressing cells, ligand binding flow cytometry | inhibition, % (about 7 µM as worked out from the volumes in the protocol) | 330,000 compounds, 0.2% hits; in the data active = inhibition above about 50%
procasp7 counter: counter-screen: procaspase-7 (human) activation | P55210 | recombinant procaspase-7, Ac-DEVD-pNA absorbance 405 nm; D23A/D198A/D206A triple mutant, cannot self-cleave; scale: DMSO 0, 5 µM enzyme 100 | activation, % at 8.5 µM | 330,000 compounds, 0.093% hits;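 active = percent activation above the screen-wide mean plus 3 SD, cut at about 25% in these data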
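Assay system: Uncleavable procaspase-7 mutant enzyme / Input: 2 µM procaspase-7 mutant as dispensed / Dosing: single nominal 8.5 µM compound dose, 0.8% DMSO final / Timing: 1 h enzyme–compound preincubation and 2 h substrate reaction, both 25 °C / Detection: p-Nitroaniline absorbance at 405 nm, read at 0 and 120 min / Replication: singlicate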
GRK2 inh: blocks RNA aptamer binding to human GRK2. bead flow cytometry, FAM-aptamer displacement from GRK2. 330,000 compounds, 0.59% hits. AID 488847. inhibition of aptamer binding, % at 10 µM;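 active = inhibition of aptamer binding above 40%, roughly 3 SD of noise, on plates passing a quality check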;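 also: median bead fluorescence of bound FAM aptamer so fluorescent compounds give negative values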
Lipid droplet: hepatic lipid droplet formation modulation. AML12 mouse hepatocytes, oleate lipid droplets, BODIPY imaging. inhibition, % at 6.5 µM. 240,000 compounds, 0.4% hits;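 active = lipid droplet intensity inhibited by at least 50%, with more than 500 cells counted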
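Material – mouse AML12 hepatocyte cell line, fixed after treatment · Compound dosing – one dose, 6.5 µM compound · Times – compound with oleate, overnight · Measured by – Image-based BODIPY and DAPI two-channel analysis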
GRK2 inh confirm: confirmation of human GRK2 inhibitors displacing RNA aptamer; shares compounds with GRK2 inh; 2,000 compounds, 4% hits; bead-bound GRK2, FAM-aptamer displacement, flow cytometry; aptamer displacement, % at 10 µM;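 active = aptamer displacement above 40%, near three times the noise of non-fluorescent compounds, on plates passing quality checks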;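 also: negative values mostly reflect intrinsic compound fluorescence rather than true enhancement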
Aptamer quench 1: fluorescent aptamer quenching in GRK2 counter-screen dose response | shares compounds with GRK2 inh | Fluorescent RNA aptamer beads, flow cytometry; active compounds read high | fluorescence change (kMESF span), kMESF (test concentration not listed) | 110 tested, under 10 active;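 active = compounds whose bead fluorescence drops by more than 37 kMESF across the dose range, marking them as dye quenchers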
FAM quench CP1: quenches fluorescent RNA aptamer, GRK2 hit artifact; shares compounds with GRK2 inh; 2,000 tested, under 10 active; fluorescence response (% of DMSO), % at 10 µM; Carboxyfluorescein RNA aptamer on beads, flow cytometry quenching; active compounds read low; AID 504580;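 active = compounds that quench the bead-bound fluorescent RNA probe, cutting fluorescence to under half of the solvent control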;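 also: counterscreen run without GRK2 so only probe quenching by compound is measured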
Numbers without * were called inactive; x = no result given. Hits are enriched below; roughly 1.3% of the tested compounds scored in any of these assays.

SMILES	JMJD2C inh	proCasp3 act	VLA-4 inh	procasp7 counter	GRK2 inh	Lipid droplet	GRK2 inh confirm	FAM quench CP1	others
CN(c1ncc(C(F)(F)F)cc1Cl)N1C(=O)c2cccc([N+](=O)[O-])c2C1=O	-16.8	-9.7	23.5	-0.8	57.0*	-15.2	-0.2	101.9
COC(=O)CNC(=O)COC(=O)/C=C/c1ccccc1[N+](=O)[O-]	-2.6	2.2	-0.2	2.4	0.0	-0.6	x	x
CCN(CC(=O)NCc1ccc(F)cc1)C(=O)C(C)Oc1cccc(Cl)c1 (stereo unspecified)	3.2	-0.4	4.7	0.5	79.0*	x	-1.5	101.5
CC1Cc2ccccc2N1C(=O)CSc1nncs1 (stereo unspecified)	3.5	5.1	-2.8	-4.4	75.0*	x	-2.3	99.2
CC(NS(=O)(=O)c1ccc(Cl)cc1)C(=O)OCC(=O)c1ccc[nH]1 (stereo unspecified)	-9.0	-1.5	-0.9	-8.3	0.0	x	x	x
CCOC(=O)C1(CCCc2ccccc2)CCN(CCCn2cccn2)CC1	2.0	7.4	3.3	9.0	93.0*	-2.3	-3.2	105.9
Cc1ccc(C(OCC(O)CNCc2ccc(F)cc2)c2ccccc2)cc1 (stereo unspecified)	-2.0	7.8	11.4	-1.7	0.0	x	x	x
CCCCOC(=O)c1cc(C)nc2ccc(Br)cc12	1.1	-0.5	9.7	-2.7	17.0	0.9	-0.7	94.5
COc1ccc(C2C3C=CCC(c4cccc(-c5ccc(C)cc5)c4)C3C(=O)N2Cc2ccccc2)cc1Cl (stereo unspecified)	5.8	3.6	-4.5	10.2	3.0	-8.8	-2.8	96.6
CCOC(=O)N1CCN(C(=O)c2noc3c2COc2ccccc2-3)CC1	3.2	-3.1	2.2	-3.1	0.0	-3.0	x	x
CC1(C)CC(=O)C2=C(C1)N(c1ccc(F)cc1)C(=O)C2(NC(=O)c1ccccc1F)C(F)(F)F (stereo unspecified)	-4.6	-9.8	0.5	-3.5	0.0	2.2	x	x
COc1ccc2c(c1)C(=O)N(c1ccc(C)cc1C)C(=O)C2(C)C	-18.7	6.2	8.1	2.5	3.0	-0.6	x	x
O=C(CCc1nc2ccccc2c(=O)[nH]1)Nc1ccc(F)c([N+](=O)[O-])c1	-2.4	-0.7	-10.3	-4.5	46.0*	-5.5	1.2	107.8
NC(=S)N=Nc1c(O)n(Cc2ccccc2)c2ccccc12	4.1	-1.2	1.7	-4.9	0.0	-4.3	x	x
O=C1[C@@H]2Cc3c([nH]c4ccccc34)C(c3cccc(Br)c3)N2C(=O)CN1C1CCN(Cc2ccccc2)CC1 (stereo partly specified)	3.4	5.7	11.0	3.6	0.0	29.3	-4.5	99.7
Cc1cc(Cl)cc(C)c1OCCCCCn1ccnc1	-5.0	-1.0	0.0	-5.3	0.0	2.7	x	x
CCOC(=O)Cc1nnc(Nc2cccc(C)c2)c2ccccc12	-32.4	0.7	21.5	-12.2	92.0*	-3.4	11.0	132.7
Cc1c(NC(=O)c2ccc(Cl)c(S(=O)(=O)N3CCCCC3)c2)c(=O)n(-c2ccccc2)n1C	13.0	1.1	-16.2	7.4	14.0	-10.1	x	x
COc1cccc(CC(=O)NNC(=O)CN(C)S(=O)(=O)c2ccc(C)cc2)c1	-3.2	1.8	2.2	-4.6	0.0	x	x	x
O=C1[C@@H]2Cc3c([nH]c4ccccc34)C(c3ccccc3)N2C(=O)CN1C1CCN(Cc2ccccc2)CC1 (stereo partly specified)	14.1	8.3	0.1	5.3	0.0	28.0	-1.7	111.9
COc1ccc(C(=O)N(Cc2ccccc2)c2cccc(C)c2)c(OC)c1OC	-2.1	5.6	12.0	13.1	5.0	-0.8	x	x
c1ccc(-c2cn3nc(-c4ccccc4)c(-c4ccccc4)nc3n2)cc1	-3.7	-2.2	-11.2	-6.0	1.0	x	x	x

Screens (PubChem BioAssay)
